The source made the active and inactive calls. The rule behind the calls is not given here.
Assays:
L1210 = assay: Cytotoxicity against mouse L1210 cells after 2 days; assay type: functional, cell-based; conditions: L1210, 48 h
Procedure, shortened: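 L1210 cells at 300,000–500,000 cells/mL were added to an equal volume of diluted compound. After 2 days at 37 °C, cells were counted with a Coulter counter. IC50 is the concentration that inhibits proliferation by 50%.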

[1] = Cytotoxicity against human Molt4/C8 cells after 2 days; assay type: functional, cell-based; conditions: MOLT-4, 48 h
CCRF-CEM = assay: Cytotoxicity against human CEM cells after 2 days; assay type: functional, cell-based; conditions: for IC50: Homo sapiens, CCRF-CEM, 48 h
Influenza B virus = assay: Antiviral activity against influenza B virus infected in MDCK cells assessed as inhibition of virus induced cytopathic effect; assay type: functional, organism-based
Punta Toro virus = assay: Antiviral activity against Punta Toro virus infected in african green monkey Vero cells assessed as inhibition of virus induced cytopathic effect; assay type: functional, organism-based
Procedure, shortened: (§1)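 Confluent monolayers in 96-well plates were infected with 100 CCID50 of virus, with 1 h adsorption before residual virus was removed. Cultures were then kept with test compound at 200, 40 or 8 μM. Cytopathic effect was scored once it was complete in untreated infected controls.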

Sindbis virus = assay: Antiviral activity against Sindbis virus infected in african green monkey Vero cells assessed as inhibition of virus induced cytopathic effect; assay type: functional, organism-based; procedure, shortened: as §1
Feline coronavirus = assay: Antiviral activity against Feline coronavirus infected in CRFK cells assessed as inhibition of virus induced cytopathic effect; assay type: functional, organism-based; procedure, shortened: as §1
[2] = system: Vesicular stomatitis virus; assay: Antiviral activity against VSV infected in human HEL cells assessed as inhibition of virus induced cytopathic effect; assay type: functional, organism-based
Human respirovirus 3 = assay: Antiviral activity against Parainfluenza virus 3 infected in african green monkey Vero cells assessed as inhibition of virus induced cytopathic effect; assay type: functional, organism-based; procedure, shortened: as §1
Vaccinia virus = assay: Antiviral activity against Vaccinia virus infected in human HEL cells assessed as inhibition of virus induced cytopathic effect; assay type: functional, organism-based; conditions: Orthopoxvirus vaccinia
Influenza A virus [3] = assay: Antiviral activity against influenza A H1N1 virus infected in […] cells assessed as inhibition of virus induced cytopathic effect; assay type: functional, organism-based
[4] = system: Mammalian orthoreovirus 1; assay: Antiviral activity against Reovirus 1 infected in african green monkey Vero cells assessed as inhibition of virus induced cytopathic effect; assay type: functional, organism-based; procedure, shortened: as §1
Influenza A virus [5] = assay: Antiviral activity against influenza A H3N2 virus infected in […] cells assessed as inhibition of virus induced cytopathic effect; assay type: functional, organism-based
Human alphaherpesvirus 2 = assay: Antiviral activity against HSV2 G infected in human HEL cells assessed as inhibition of virus induced cytopathic effect; assay type: functional, organism-based; conditions: strain G; procedure, shortened: as §1
Human alphaherpesvirus 1 = assay: Antiviral activity against HSV1 KOS infected in human HEL cells assessed as inhibition of virus induced cytopathic effect; assay type: functional, organism-based; procedure, shortened: as §1

Compound	IC50 (L1210) [µM]	IC50 [1] [µM]	IC50 (CCRF-CEM) [µM]	other results
CN(C)/C=N\C1=N[C@@H]2[C@H](O1)O[C@H](CO)[C@H]2O	> 500	> 500	> 500	
O=c1c2c(nc3n1[C@@H]1[C@H](O3)O[C@H](CO)[C@H]1O)CCCC2	> 500	> 500	> 500	
CCOC(=O)c1cnc2n(c1=O)[C@@H]1[C@H](O2)O[C@H](CO)[C@H]1O	> 500	> 500	> 500	
CC(=O)c1cnc2n(c1=O)[C@@H]1[C@H](O2)O[C@H](CO)[C@H]1O	312	380	254	
O=c1[nH]c2c(c(=O)n1[C@@H]1O[C@H](CO)[C@@H](O)[C@@H]1O)CCCC2	> 500	> 500	> 500	
CC(=O)c1c[nH]c(=O)n([C@@H]2O[C@H](CO)[C@@H](O)[C@@H]2O)c1=O	> 500	> 500	> 500	
O=c1[nH]c(=O)n([C@@H]2O[C@H](CO)[C@@H](O)[C@@H]2O)c2c1CCCC2	> 500	> 500	> 500	
C/C(N)=C1/C=NC(=O)N([C@@H]2O[C@H](CO[Si](C)(C)C(C)(C)C)[C@@H](O[Si](C)(C)C(C)(C)C)[C@@H]2O)C1=O		18	17	
CCOC(=O)c1c[nH]c(=O)n([C@@H]2O[C@H](CO)[C@@H](O)[C@@H]2O)c1=O	> 500	> 500	> 500	
CN(C)/C=N\C1=N[C@@H]2[C@H](O1)O[C@H](CO[Si](C)(C)C(C)(C)C)[C@H]2O[Si](C)(C)C(C)(C)C	254	226	215	
CC(C)(C)[Si](C)(C)OC[C@H]1O[C@H]2Oc3nc4c(c(=O)n3[C@H]2[C@@H]1O[Si](C)(C)C(C)(C)C)CCCC4	201	129	126	Activity (Influenza B virus): inactive; Activity (Punta Toro virus): inactive; EC50 (CCRF-CEM; ccrf-cem): Not Active; Activity (Sindbis virus): inactive; Activity (Feline coronavirus): inactive; Activity [2]: inactive; Activity (Human respirovirus 3): inactive; EC50 (Vaccinia virus): 45 µM; Activity (Influenza A virus [3]): inactive; Activity [4]: inactive; Activity (Influenza A virus [5]): inactive; Activity (Human alphaherpesvirus 2): inactive; Activity (Human alphaherpesvirus 1): inactive
O=c1nc2n(c3c1CCCC3)[C@@H]1[C@H](O2)O[C@H](CO)[C@H]1O	> 500	> 500	> 500	
C/C(N)=C1/C=NC(=O)N([C@@H]2O[C@H](CO)[C@@H](O)[C@@H]2O)C1=O	211	299	217	
Nc1ccn([C@@H]2O[C@H](CO)[C@@H](O)[C@@H]2O)c(=O)n1 [CYTARABINE]	0.024		0.024	
CC(C)(C)[Si](C)(C)OC[C@H]1O[C@H]2Oc3nc(=O)c4c(n3[C@H]2[C@@H]1O[Si](C)(C)C(C)(C)C)CCCC4	229	185	212	
CC(=O)c1cnc2n(c1=O)[C@@H]1[C@H](O2)O[C@H](CO[Si](C)(C)C(C)(C)C)[C@H]1O[Si](C)(C)C(C)(C)C	6	7.9	7.5	

Reference: ChEMBL document CHEMBL1153735, “Synthesis and in vitro cytostatic activity of new beta-D-arabino furan[1',2':4,5]oxazolo- and arabino-pyrimidinone derivatives” (Eur J Med Chem, 2010)
